The record followed here is ChEMBL document CHEMBL1137810, “Dammarane-type Saponins from Panax japonicus and their neurite outgrowth activity in SK-N-SH cells” (J Nat Prod, 2002).

Data set [1] has as its system SK-N-SH. Description: Induction of neurite outgrowth in human SK-N-SH cells at 100 uM after 5 days relative to control. The data set is classed as functional. A digest of the protocol: (§1)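 SK-N-SH cells were plated at 4.7 × 10^4 cell/mL in gridded 60 mm dishes. Compound was added once at the start of culture, with 0.1% DMSO vehicle as control. After 5 days, 100-300 cells in four 650 × 430 µm areas were scored for the percentage bearing neurites longer than 50 µm, expressed as % of control. Values are mean ± sem of eight sights; Student's t-test, P < 0.05.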

For data set [2], the system named is SK-N-SH. Description: Effect on neurite outgrowth activity in human SK-N-SH cells assessed as increase in number of vericosites at 100 uM after 5 days. The data set is classed as functional. In short, it runs like this: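 Human SK-N-SH cells plated at 4.7 × 10^4 cell/mL in gridded 60 mm dishes. Compound added once at culture start at 100 µM; vehicle 0.1% DMSO. Cells examined after 5 days in four areas (650 × 430 µm). Varicosity number counted per cell, 40 cells per value, mean ± sem. Compared with control by Student's t-test, P < 0.05.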

The test system of data set [3] is SK-N-SH. The data set is described as follows: Cytotoxicity against human SK-N-SH cells at 100 uM. The data set is classed as cell-based.
For data set [4], the system named is SK-N-SH. The data set is described as follows: Induction of neurite outgrowth in human SK-N-SH cells at 10 uM after 5 days relative to control. The data set is classed as functional. A digest of the protocol:
as §1

The structures appear in SMILES notation.

`CC(=O)OC[C@H]1O[C@@H](O[C@H]2C[C@]3(C)[C@H](C[C@@H](O)[C@@H]4[C@@H]([C@]5(C)CC[C@@H](C(C)(C)O)O5)CC[C@]43C)[C@@]3(C)CC[C@H](O)C(C)(C)[C@H]23)[C@H](O[C@@H]2O[C@H](C)[C@@H](O)[C@H](O)[C@@H]2O)[C@@H](O)[C@@H]1O` [VINA-GINSENOSIDE R1] returned an Activity with SK-N-SH [1] of 82.2%.
On the same count and under the same terms, to `CC(=O)OC[C@H]1O[C@@H](O[C@H]2C[C@]3(C)[C@H](C[C@@H](O)[C@@H]4[C@@H]([C@]5(C)CC[C@@H](C(C)(C)O)O5)CC[C@]43C)[C@@]3(C)CC[C@H](O)C(C)(C)[C@H]23)[C@H](O[C@@H]2OC[C@@H](O)[C@H](O)[C@H]2O)[C@@H](O)[C@@H]1O` [GINSENOSIDE R2] belongs 97%.
`CC(C)=CCC[C@](C)(O[C@@H]1O[C@H](CO[C@@H]2O[C@H](CO)[C@@H](O)[C@H](O)[C@H]2O)[C@@H](O)[C@H](O)[C@H]1O)[C@H]1CC[C@]2(C)[C@@H]1[C@H](O)C[C@@H]1[C@@]3(C)CC[C@H](O[C@@H]4O[C@H](CO)[C@@H](O)[C@H](O)[C@H]4O[C@@H]4O[C@H](CO)[C@@H](O)[C@H](O)[C@H]4O)C(C)(C)[C@@H]3CC[C@]12C` [GINSENOSIDE RB1]: the Activity in the data set with SK-N-SH [1] turned out to be 178%; in the data set with SK-N-SH [2], 0.93.
In the case of `CC(C)=CCC[C@](C)(O[C@@H]1O[C@H](CO)[C@@H](O)[C@H](O)[C@H]1O)[C@H]1CC[C@]2(C)[C@@H]1[C@H](O)C[C@@H]1[C@@]3(C)CC[C@H](O)C(C)(C)[C@@H]3[C@@H](O[C@@H]3O[C@H](CO)[C@@H](O)[C@H](O)[C@H]3O)C[C@]12C` [GINSENOSIDE RG1], in the data set on SK-N-SH [1], the Activity came out at 107.3%.
The same measure, in the same setting: to `CC(C)(O)[C@@H]1CC[C@@](C)([C@H]2CC[C@]3(C)[C@@H]2[C@H](O)C[C@@H]2[C@@]4(C)CC[C@H](O)C(C)(C)[C@@H]4[C@@H](O[C@@H]4O[C@H](CO)[C@@H](O)[C@H](O)[C@H]4O[C@@H]4OC[C@@H](O)[C@H](O)[C@H]4O)C[C@]23C)O1` [MAJONOSIDE R2] belongs 109.6%.
Take `CC(C)=CCC[C@](C)(O[C@@H]1O[C@H](CO)[C@@H](O)[C@H](O)[C@H]1O)[C@H]1CC[C@]2(C)[C@@H]1[C@H](O)C[C@@H]1[C@@]3(C)CC[C@H](O)C(C)(C)[C@@H]3[C@@H](O[C@@H]3O[C@H](CO)[C@@H](O)[C@H](O)[C@H]3O[C@@H]3OC[C@@H](O)[C@H](O)[C@H]3O)C[C@]12C` [NOTOGINSENOSIDE R1]: the Activity in the data set on SK-N-SH [1] stood at 84.6%.
Turning to `CC(C)=CCC[C@](C)(O[C@@H]1O[C@H](CO[C@@H]2O[C@H](CO)[C@@H](O)[C@H](O)[C@H]2O)[C@@H](O)[C@H](O)[C@H]1O)[C@H]1CC[C@]2(C)[C@@H]1[C@H](O)C[C@@H]1[C@@]3(C)CC[C@H](O[C@@H]4O[C@H](CO)[C@@H](O)[C@H](O)[C@H]4O[C@@H]4O[C@H](CO)[C@@H](O)[C@H](O)[C@H]4O[C@@H]4OC[C@@H](O)[C@H](O)[C@H]4O)C(C)(C)[C@@H]3CC[C@]12C` [NOTOGINSENOSIDE FA], the Activity in the data set with SK-N-SH [1] was 147%; in the data set with SK-N-SH [2], 0.53.
`CC(C)(O)[C@@H]1CC[C@@](C)([C@H]2CC[C@]3(C)[C@@H]2[C@H](O)C[C@@H]2[C@@]4(C)CC[C@H](O)C(C)(C)[C@@H]4[C@@H](O[C@@H]4O[C@H](CO[C@H]5O[C@H](CO)[C@@H](O)[C@H](O)[C@H]5O)[C@@H](O)[C@H](O)[C@H]4O[C@@H]4OC[C@@H](O)[C@H](O)[C@H]4O)C[C@]23C)O1` had an Activity in the data set with SK-N-SH [1] of 104.1%.
In the case of `C[C@@H]1O[C@@H](O[C@H]2[C@H](O[C@H]3C[C@]4(C)[C@H](C[C@@H](O)[C@@H]5[C@@H]([C@]6(C)CC[C@@H](C(C)(C)O)O6)CC[C@]54C)[C@@]4(C)CC[C@H](O)C(C)(C)[C@H]34)O[C@H](CO)[C@@H](O)[C@@H]2O)[C@H](O)[C@H](O)[C@H]1O`, the Activity result was “Toxic” in the data set with SK-N-SH [3] and 103% in the data set with SK-N-SH [4].
In the data set with SK-N-SH [1], `CC(C)(O)[C@@H]1CC[C@@](C)([C@H]2CC[C@]3(C)[C@@H]2[C@H](O)C[C@@H]2[C@@]4(C)CC[C@H](O)C(C)(C)[C@@H]4[C@@H](O[C@@H]4O[C@H](CO)[C@@H](O)[C@H](O)[C@H]4O)C[C@]23C)O1` gave an Activity of 91.4%.
In the data set on SK-N-SH [1], `CC(C)=CCC[C@](C)(O[C@@H]1O[C@H](CO)[C@@H](O)[C@H](O)[C@H]1O)[C@H]1CC[C@]2(C)[C@@H]1[C@H](O)C[C@@H]1[C@@]3(C)CC[C@H](O)C(C)(C)[C@@H]3[C@@H](O[C@@H]3O[C@H](CO)[C@@H](O)[C@H](O)[C@H]3O[C@@H]3O[C@@H](C)[C@H](O)[C@@H](O)[C@H]3O)C[C@]12C` [GINSENOSIDE RE] came in with an Activity of 83.5%.
Regarding `CC(C)=CCC[C@](C)(O[C@@H]1O[C@H](CO[C@@H]2OC[C@@H](O)[C@H](O)[C@H]2O)[C@@H](O)[C@H](O)[C@H]1O)[C@H]1CC[C@]2(C)[C@@H]1[C@H](O)C[C@@H]1[C@@]3(C)CC[C@H](O[C@@H]4O[C@H](CO)[C@@H](O)[C@H](O)[C@H]4O[C@@H]4O[C@H](CO)[C@@H](O)[C@H](O)[C@H]4O)C(C)(C)[C@@H]3CC[C@]12C` [GINSENOSIDE RB3], the figures for the Activity in the data set with SK-N-SH [1] and in the data set with SK-N-SH [2] were 228% and 0.8, respectively.
Consider `CC(C)=CCC[C@](C)(O[C@@H]1O[C@H](CO)[C@@H](O)[C@H](O)[C@H]1O)[C@H]1CC[C@]2(C)[C@@H]1[C@H](O)C[C@@H]1[C@@]3(C)CC[C@H](O)C(C)(C)[C@@H]3[C@@H](O[C@@H]3O[C@H](CO)[C@@H](O)[C@H](O)[C@H]3O[C@@H]3O[C@H](CO)[C@@H](O)[C@H](O)[C@H]3O)C[C@]12C`, for which the Activity with SK-N-SH [1] is listed as 96.6%.
